Shown are actives, neighbours in structure and some others; about 1.4% of the full set was active somewhere.
CendR NRP1 mod = NRP-1/CendR interaction modulation | O14786 | FAM-RPARPAR peptide binding to NRP-1, fluorescence polarization | inhibition, % at 25 µM | actives 0.85% (n = 360,000) | AID 602438;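 active = inhibition or corrected inhibition above about 18%, plus a signal ratio from 0.5 to 1.5, limit read from the data, passing the limit was not always enough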
hiPSC survival = enhancers of human iPSC single-cell survival. actives 0.044% (n = 360,000). AID 602274. survival enhancement, % at 20 µM. hiPSC single-cell survival, ATPlite luminescence; 100% = ROCK inhibitor wells, 0% = DMSO; in the data active = survival enhancement above about 18%;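 note: cells exposed to compounds for 16 hours before the ATP read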
MT1-MMP act inh = blocks activation of human MT1-MMP. AID 651647. GFP/RFP ratio change, % at 20 µM. P50281. HT1080 RFP-PRO-GFP cells, GFP/RFP ratio fluorescence, overnight; percent of plate control window, DMSO zero. actives 0.061% (n = 360,000);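 active = GFP/RFP ratio change of at least 30% with cell ATP level not reduced by more than half and red fluorescence within 50% of control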
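Compound: 20 µM single dose, 1% DMSO / System: HT1080 RFP-PRO-GFP cells / Controls: DMSO and RFP-L50D-GFP cell wells / Read-out basis: GFP/RFP fluorescence ratio / Schedule: overnight compound exposure at 37 °C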
SKN-1 block = inhibitors of C. elegans SKN-1; C. elegans VP596 Pgst-4::GFP/RFP ratio, acrylamide-induced, 24 h; inhibition, % at 21.8 µM; actives 0.49% (n = 360,000);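 active = interference check ratio from 0.5 to 1.5 plus GFP to RFP signal ratio inhibition reaching or exceeding a fixed threshold, cut at about 30% in these data, passing the limit was not always enough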
Each line names hits and unclear results; the compound was inactive in the other large screens; ! = repeats disagree.

C(=C1c2ccccc2-c2ccccc21)c1ccccn1	SKN-1 block 52
CC(C)[C@H](NC(=O)c1ccccc1)C(=O)OCC(=O)c1ccccc1F	none
COc1ccccc1/C=C/CN1CCSCC1	CendR NRP1 mod 30
Cc1ccc(C2CN(C)C3(C(=O)Nc4ccccc43)C23COc2ccccc2C3=O)cc1 (stereo not drawn)	CendR NRP1 mod 40
Cn1c(-c2sc3cc(C(F)(F)F)cnc3c2-c2ccccn2)n[nH]c1=S	CendR NRP1 mod 25.3
O=C(c1cccnc1)C1Cc2ccccc2C1=O (stereo not drawn)	SKN-1 block 36
C=CCNc1nnc(SCC(=O)Nc2ccccc2OC)c2ccccc12	none
CN1/C(=C\C(=O)c2cccnc2)C(C)(C)c2ccccc21	none
O=S(=O)(c1cccs1)N1CN(Cc2ccc(F)cc2)c2nc3ccccc3nc21	none
O=c1[nH]c(-c2ccccc2)nc2sc(-c3ccccc3)cc12	none
C/C(CCc1ccccc1)=N\NC(=O)c1ccccc1	none
Clc1cc(NCc2cccs2)ccc1N1CCOCC1	SKN-1 block 38.6
CC(C)C[C@H](NC(=O)OC(C)(C)C)c1nnc(SCc2cccc(F)c2)o1	CendR NRP1 mod 44.2
CC(C)(C)C(=O)Nc1cc2nn(-c3ccccc3)nc2cc1Cl	SKN-1 block 42.1
c1ccc(OCCCN2CCCC2)cc1	CendR NRP1 mod 23
Cc1cc(C)n(CC(O)Cn2c(C)c(C)c3ccccc32)n1 (stereo not drawn)	SKN-1 block 63.3
O=C1/C(=C\c2cc([N+](=O)[O-])ccc2O)SC(=S)N1Cc1ccc(Cl)cc1	none
Cc1cccc(C)c1NC(=O)CNC(=O)C1CCCN(C(=O)c2ccc(Cl)cc2)C1 (stereo not drawn)	none
Cc1ccc(S(=O)(=O)NC(=NC2CCCCC2)c2ccc(Cl)cc2)cc1	CendR NRP1 mod 20.7
Cc1cc2cc(CNC(=O)Nc3ccc(Cl)c(Cl)c3)ccc2n1C	CendR NRP1 mod 19
N/C(Cc1ccc(Cl)c(Cl)c1)=N\OC(=O)c1cccs1	none
COc1ccccc1NC(=S)NCCc1ccccc1	CendR NRP1 mod 30
CCOc1ccc(OCCC(=O)OCC(=O)c2c(N)n(CC(C)C)c(=O)n(C)c2=O)cc1	none
CCCCC(CC)CN=C(N)NC(N)=NCCCCCCN=C(N)NC(N)=NCC(CC)CCCC (stereo not drawn)	SKN-1 block 38.0 (no result: MT1-MMP act inh)
O=S(=O)(NCc1ccccc1)c1ccc(Br)s1	none
O=C(Nc1cc2nn(-c3ccccc3)nc2cc1Cl)c1ccco1	SKN-1 block 45.1
COc1ccc(OCC(=O)Nc2cccc(OC)c2)cc1	none
O=[N+]([O-])c1ccc(OCc2cnc(Cl)s2)cc1	SKN-1 block 54.1
CCCc1nc2ccccc2c(=O)n1/N=C/c1c(C)[nH]n(-c2ccc(C)cc2)c1=O	none
O=C(CN(C(=O)CCC(=O)Nc1ccccn1)c1ccc2c(c1)OCO2)NCc1ccco1	CendR NRP1 mod 21.6
Cc1nc2ccccc2c(=O)n1/N=C/c1ccc(O)cc1O	none
CN=CC1=C(O)c2ccccc2C1=O	none
C=CCNc1nc(Cl)nc(Nc2cc(Cl)ccc2OC)n1	none
Nc1ccc(C(=O)Nc2ccc(Nc3ccncc3)cc2)c([N+](=O)[O-])c1	CendR NRP1 mod 26.7
CC1CCCC(C)N1C(=O)COC(=O)c1ccc([N+](=O)[O-])o1 (stereo not drawn)	none
Clc1ccc(Nc2ccc(-n3ccnc3)nn2)cc1Cl	SKN-1 block 37.0
CCn1c(C)c(C)c2cc(C(=O)N3CCN(c4ccccc4)CC3)ccc21	SKN-1 block 46.2
O=C(Nc1ccc(NC(=O)c2ccc(S(=O)(=O)c3ccccc3)cc2)cc1)c1ccccc1	none
Cc1ccn2c(C(=O)CSc3ccc(Cl)cc3)c(C)nc2c1	none
CCC(C)(C)c1ccc(Oc2ccc(N)cc2)cc1	CendR NRP1 mod 44
CC(=O)Nc1ccccc1C(=O)C(=O)O	CendR NRP1 mod 26.0
CN(C(=O)COC(=O)COc1ccccc1Cc1ccccc1)c1ccccc1	none
C(=N\N=C\c1ccccn1)/c1ccccn1	none
O=C(COC(=O)c1ccc(Cl)nc1)NCCc1ccc(F)cc1	none
CN1CCc2cc3c(c4c2[C@H]1[C@H](O)c1ccccc1-4)OCO3	CendR NRP1 mod 46.7
CC1CCC(=O)N(CCC#N)CC1 (stereo not drawn)	none
O=C(NN=C1CCCCCCC1)c1ccc(F)cc1	none
CCCCN(c1ccccc1)S(=O)(=O)c1cccc(C(=O)Nc2c(C)n(C)n(-c3ccccc3)c2=O)c1	none
COc1ccc(F)cc1C1=CC(=O)C[C@H](c2ccc3c(c2)OCO3)C1	CendR NRP1 mod 25
O=C(NCc1ccco1)Nc1ccc2snnc2c1	CendR NRP1 mod 40.1
CCOC(=O)c1n[nH]n2c1nc(=O)c1ccccc12	none
Fc1ccc(CNc2nc(-c3ccccc3)nc3ccccc23)cc1	SKN-1 block 46
O=C(CN1CCN(S(=O)(=O)c2ccc(Br)cc2)CC1)Nc1ccc2c(c1)OCO2	SKN-1 block 35
Cc1cccc(OCCn2c(-c3ccco3)nc3ccccc32)c1	CendR NRP1 mod 27.9
COc1ccc(NC(=O)c2ccco2)cc1NC(=O)c1cccc(F)c1	none
COc1cc(/C=C(\C#N)C(=O)NCC2CCCO2)ccc1OCC(N)=O (stereo not drawn)	none
CCN1CCCC1CNCC(=O)Nc1ccc(OC(F)(F)F)cc1 (stereo not drawn)	none
O=c1cc[nH]c2ccc([N+](=O)[O-])cc12	CendR NRP1 mod 33.8
CNC(=O)Nc1ccc2snnc2c1	none
CC(Sc1nccn1C)C(=O)c1c(N)n(C)c(=O)n(C)c1=O (stereo not drawn)	none
O=C(NCCOC(=O)c1ccccc1)c1ccccc1	CendR NRP1 mod 21.8
CCC(C)(C)c1ccc(Oc2cccc(C(=O)O)c2)cc1	none
COC(=O)/C=C/c1ccccc1S(=O)(=O)N(Cc1ccccc1)Cc1ccco1	CendR NRP1 mod 17
O=c1[nH]c2ccc([N+](=O)[O-])cc2nc1/C=C(\O)c1ccccc1	CendR NRP1 mod 84
